MrgX1 agonist: human MrgX1 receptor agonism, primary screen. Q96LB2. MrgX1-HEK293 cells, Fluo-4 calcium fluorescence, agonist mode; stronger effect = higher value. B-score at 10 µM. 310,000 compounds, 0.44% hits;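 active means calcium response B-score plate-corrected fluorescence ratio at least 3 library SD, with starting fluorescence B-score inside 5 SD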
Target sequence (Q96LB2 whole entry, looked up): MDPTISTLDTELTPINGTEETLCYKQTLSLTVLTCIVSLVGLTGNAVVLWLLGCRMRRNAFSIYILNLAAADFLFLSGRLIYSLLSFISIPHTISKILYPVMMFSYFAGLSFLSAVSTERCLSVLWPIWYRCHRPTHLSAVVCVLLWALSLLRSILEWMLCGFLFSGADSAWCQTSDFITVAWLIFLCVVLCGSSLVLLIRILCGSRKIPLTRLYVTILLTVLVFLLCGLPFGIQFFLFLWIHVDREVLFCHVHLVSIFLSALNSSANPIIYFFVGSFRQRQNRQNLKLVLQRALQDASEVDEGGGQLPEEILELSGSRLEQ
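Material: HEK293 cells stably expressing human MrgX1 receptor | Quantity: 15,000 cells per well | Times: Cells plated overnight, dye loaded 0.5 h 37 °C, 0.5 h room temperature | Measured by: Kinetic Fluo-4 NW fluorescence of intracellular calcium | Control set: Positive and negative controls per plate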
RGS4 pot: RGS4 potentiation or activation; B-score at 10 µM; HEK293 M3R/inducible RGS4, carbachol calcium flux Fluo4; stronger effect = lower value; 310,000 compounds, 0.92% hits;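 active means B-score of the integrated calcium signal more than 4 SD below the library mean, with starting fluorescence not abnormally high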;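 further: negative B-score means reduced calcium response which marks RGS4 activation or potentiation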
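Reagent: ECmax carbachol challenge; Test system: M3R-expressing HEK293 line, RGS4 induced by doxycycline; Schedule: overnight RGS4 induction, 30 min dye load 37 °C, 20 min compound RT; Detection: calcium dye Fluo4 fluorescence; Read-out: Agonist-evoked peak-minus-minimum fluorescence over baseline, integrated ratio, B score.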
MrgX1 allo act: human MrgX1 positive allosteric modulation, primary screen. Q96LB2. MrgX1-HEK293, Fluo-4 calcium flux, FDSS; stronger effect = higher value. B-score at 10 µM. 310,000 compounds, 0.63% hits. AID 588675;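 active means plate-corrected calcium response at least 3 library SD above typical, normal starting fluorescence, not activating the receptor alone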;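 further: compound read alongside a low EC10 to EC30 dose of BAM8-22 agonist; peak minus trough fluorescence over baseline measured at the second addition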
MrgX1 antagonist: blocks BAM8-22 activation of human MrgX1 receptor | MRGX1-HEK293 calcium flux, Fluo-4, BAM8-22 antagonism; stronger effect = lower value | 310,000 compounds, 1.3% hits | B-score at 10 µM | Q96LB2;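 active means calcium-response B-score plate-corrected more than 3 library SD below zero, starting fluorescence within 5 deviations, no agonist response on first addition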;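 further: peak minus trough fluorescence over baseline after final BAM8-22 challenge near maximal dose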
RGS4 inh: human RGS4 inhibition; 310,000 compounds, 0.45% hits; P49798; HEK293 M3R/RGS4 inducible, Fluo-4 calcium flux; stronger effect = higher value; triggered by carbachol at its EC20; B-score at 10 µM;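 active means B-score, a plate-corrected calcium signal, over three deviations above library mean, with baseline fluorescence within five deviations of library mean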;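 further: RGS4 expression induced by doxycycline in cells with stable M3 receptor; B-score is computed from the integrated fluorescence ratio over baseline after carbachol; higher B-score means a larger calcium signal and so more RGS4 inhibition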
Target sequence (P49798 whole entry, looked up): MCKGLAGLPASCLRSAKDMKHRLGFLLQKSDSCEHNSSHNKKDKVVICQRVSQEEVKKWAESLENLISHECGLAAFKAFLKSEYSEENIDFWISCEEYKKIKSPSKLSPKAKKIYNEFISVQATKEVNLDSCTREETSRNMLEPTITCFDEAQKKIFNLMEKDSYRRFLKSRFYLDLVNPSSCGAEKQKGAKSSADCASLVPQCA
Of the large screens only hits and unclear results are named; the others gave an inactive call; ! = repeats disagree. Hits are enriched below; roughly 3.5% of the tested compounds scored in any of these assays.

CC1CC(C)CN(CCCNC(=O)c2ccc3c(c2)N(Cc2ccccc2)C(=O)c2ccccc2S3=O)C1 (configuration not stated)	RGS4 pot -7.25
Cc1ccc(S(=O)(=O)N2CCN(C(=O)CCC(=O)NCc3cccc(C(F)(F)F)c3)CC2)cc1	none
COc1ccc(CC2=CC(=O)c3ccccc3C2=O)cc1	RGS4 inh 6.23
N#C/C(=C\c1ccc([N+](=O)[O-])o1)c1nc2ccccc2[nH]1	MrgX1 antagonist -4.5
CC1(C)CC(=O)c2sc(NS(=O)(=O)c3ccc([N+](=O)[O-])cc3)nc2C1	MrgX1 allo act 8.02
Cc1ccc(S(=O)(=O)c2c(C)cc(C)nc2Oc2cccc(C(F)(F)F)c2)cc1	RGS4 pot -8.2
COc1ccc(OC)c(Nc2cc(C(=O)NCCCN3CCOCC3)c3ccccc3n2)c1	MrgX1 antagonist -5.7
COc1ccc(-c2csc(NC(=O)c3ccccc3Br)c2C(=O)O)cc1	none
COCCNC(=S)N/N=C/c1ccc(OCc2ccc(C(=O)OC)cc2)c(OC)c1	MrgX1 antagonist -4.89
CCCCc1ccc(NC(=O)CSc2nc(=O)n(CCCN3CCOCC3)c3c2CCC3)cc1	none
Cc1ccccc1CS(=O)(=O)CCC(=O)NCCCN1CCN(c2ccccc2F)CC1	none
COC(=O)C(=Cc1ccccc1[N+](=O)[O-])C(=O)OC	MrgX1 agonist 50
CCCC1CCC(C(=O)Nn2cnc3ccccc3c2=O)CC1 (configuration not stated)	none
O=C(CN1C(=O)S/C(=C\c2ccccn2)C1=O)Nc1ccccc1	none
Nc1cc(C(=O)O)c(N)c2c1C(=O)c1ccccc1C2=O	MrgX1 antagonist -5.7
Cc1nn(-c2ccccc2)c(Cl)c1/C=N/NC(N)=O	none
Cc1ccc2c(c1)N(C)/C(=C/c1cccc[n+]1C)S2	RGS4 pot -7.27, MrgX1 antagonist -7.16
CS(=O)(=O)C1=NSC2=NC(=O)/C(=C\c3ccc(OC(=O)c4ccco4)c(Br)c3)C(=N)N21	MrgX1 allo act 16.7
Cc1ccc(C2c3c(-c4ccccc4O)n[nH]c3C(=O)N2Cc2ccncc2)cc1 (configuration not stated)	none
CCN1CCN(CCNC(=O)c2ccc(/C=C3/Sc4ccccc4N(Cc4ccccc4C)C3=O)cc2)CC1	RGS4 pot -8.42 (no result: MrgX1 agonist, MrgX1 allo act, MrgX1 antagonist)
COc1ccc(OCCn2cc(/C=N/NC(=O)c3ccncc3)c3ccccc32)cc1	MrgX1 allo act 7.16
CSc1cccc(NC(=O)/C=C/c2ccco2)c1	MrgX1 allo act 6.54
COc1ccccc1OCCOc1ccc(/C=C2\C(=N)N3N=C(S(C)(=O)=O)SC3=NC2=O)cc1	none
CNC(=S)N(Cc1ccccc1)Cc1cccnc1	none
COc1cccc(OC)c1OCCCCN1CCC(Cc2ccccc2)CC1	none
CSc1nc(NCc2ccco2)c2c3c(sc2n1)CN(C)CC3	RGS4 pot -7.68, MrgX1 antagonist -4.7
COCCCn1c(=O)c2sccc2n2c(CCCC(=O)NCc3cccc(OC)c3)nnc12	none
COn1c(-c2ccccc2)c(C=O)c2ccccc21	MrgX1 allo act 18.8
COc1ccc(C[C@H](C)NC[C@@H](O)c2ccc(O)c(NC=O)c2)cc1	MrgX1 allo act 7.7
CC1=NN(Cc2ccccc2)C(=O)C1	none
Cc1cc(C)cc(NC(=O)C(OC(=O)c2ccc([N+](=O)[O-])o2)c2ccccc2)c1 (configuration not stated)	MrgX1 antagonist -6.63
COc1ccc(C(=O)C2CN(c3ccccc3)CC2c2ccc(Cl)cc2)cc1 (configuration not stated)	none
CCN(CC)c1ccc(C(=O)NC(=S)Nc2cc(S(=O)(=O)N3CCOCC3)ccc2-n2cncn2)cc1	none
CN1/C(=C/c2cccc[n+]2C)Sc2ccccc21	RGS4 pot -7.53
O=C(COC(=O)c1cccc([N+](=O)[O-])c1)c1ccc(OCc2ccccc2)cc1	RGS4 pot -8.4
Cn1c(C(=O)O)cnc1Sc1ncc(C(F)(F)F)cc1Cl	none
CCN(CC)S(=O)(=O)c1ccc(C2=NOC3(C2)N(C)c2ccccc2C3(C)C)cc1 (configuration not stated)	RGS4 pot -8.42
CC(C)c1ccccc1OCCCCCN1CCOCC1	RGS4 pot -7.38
CCc1c(C)nc2c(-c3ccccc3OC)c(C)[nH]n2c1=O	none
CN(C)c1ccc(/C=C2\C(=N)N3C(=NC2=O)Sc2cc(S(C)(=O)=O)ccc23)cc1	MrgX1 agonist 29.5
COc1ccc2c(c1)N(C)/C(=C/c1cccc[n+]1C)S2	RGS4 pot -9.42, MrgX1 antagonist -5.76
CC(=O)N1CCN(c2ccc(S(C)(=O)=O)cc2[N+](=O)[O-])CC1	none
CCOc1cc(/C=C2/C(=N)N3N=C(CC)SC3=NC2=O)ccc1OC(=O)c1ccco1	MrgX1 agonist 34
FC(F)(F)c1cc(-c2ccccc2)nc2nc(N3CCOCC3)sc12	none
COc1ccc(CN(C)C(=O)c2cc(-c3ccccc3)nc3ccc(C)cc23)c(OC)c1OC	RGS4 pot -7.22
Cc1ccc(OCCn2cc(/C=N/NC(=O)c3ccncc3)c3ccccc32)cc1	none
O=C(NN1C(=O)/C(=C/c2ccc(O)cc2)SC1=S)c1cccc(O)c1	none
CCN(CC(=O)Nc1cc(Cl)ccc1C)C(=O)c1oc2ccc(OC)cc2c1C	none
C[N+]1(CCOC(=O)C2(c3ccccc3)CCCC2)CCCCC1	RGS4 pot -7.5
COC(=O)C1=NN(C(=O)c2ccc(Cl)cc2)C(O)(c2ccccc2)C1 (configuration not stated)	MrgX1 agonist 38.8
CCN(c1ccccc1)S(=O)(=O)c1cc2c3c(c1)CCN3C(=O)CC2	none
O=S(=O)(O)c1cc(OS(=O)(=O)c2ccccc2)cc2ccccc12	none
COc1ccc(OC)c(CCNC(=O)c2cccc(NC(=O)C3=C(C)OCCS3)c2)c1	none
Nc1ccc(NC(=O)CCN2CCOCC2)cc1	none
Cc1nn(C)cc1S(=O)(=O)NC1CCCC1	none
Cc1ccc(NC(=O)CCC(=O)NNC(=O)COc2ccc([N+](=O)[O-])cc2)c(C)c1	none
Cc1ccc(-c2nnn(CC(=O)N3CCN(c4ccccc4)CC3)n2)o1	RGS4 pot -7.58
CCC(=O)NC(=S)NNC(=O)c1ccc([N+](=O)[O-])cc1	none
